Results: publication PMC3644855 (Nuclear medicine and biology, 2009)
Where “and” joins values, the source holds several entries; their conditions need not be identical. Equal entries are not always repeated. Where two headings read alike, the source gives them in different places.

Key:
[1] = assay type: in vivo; settings: rat i.v., LC/MS
Summary of the method: (§1)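 Male Sprague-Dawley rats (220–260 g, 3 per group), awake, got i.v. 0.5–1 mCi 18F-labelled test compound in 100 μL, carrying 1, 11 or 18 nmol unlabelled compound; killed at 5 or 30 min. Dissected brain regions and plasma, spiked with internal standard, homogenized at pH 12.5, extracted with hexane:ethyl acetate (4:1), dried and redissolved in 50% CH3CN. Analysed by UPLC-Q-TOF (positive ESI) against matrix calibration, triplicate. DUR = %ID/g × body weight/100.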

[2] = molecular target: T1, 5-HT1A receptor (Rattus norvegicus, UniProt P19327); experiment: Brain tissue specific binding ratio [; assay type: in vivo
T1 sequence (P19327 1-422): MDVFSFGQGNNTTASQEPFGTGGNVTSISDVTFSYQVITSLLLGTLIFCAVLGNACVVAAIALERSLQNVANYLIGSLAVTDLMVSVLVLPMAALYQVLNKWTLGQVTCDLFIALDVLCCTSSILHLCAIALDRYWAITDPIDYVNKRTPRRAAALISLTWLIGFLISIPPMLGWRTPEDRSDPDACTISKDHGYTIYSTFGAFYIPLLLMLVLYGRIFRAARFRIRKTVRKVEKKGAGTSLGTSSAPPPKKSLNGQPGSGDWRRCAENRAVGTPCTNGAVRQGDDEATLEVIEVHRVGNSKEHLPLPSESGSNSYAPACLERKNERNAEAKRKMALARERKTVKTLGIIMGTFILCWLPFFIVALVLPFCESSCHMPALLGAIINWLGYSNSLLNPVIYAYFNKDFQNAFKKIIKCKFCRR
Summary of the method: as §1

[3] = rat i.v., 1 nmol, 30 min, LC/MS
[4] = rat i.v., 11 nmol, 30 min, LC/MS
[5] = rat i.v., 18 nmol, 30 min, LC/MS

For COc1ccccc1N1CCN(CCN(C(=O)c2ccc(F)cc2)c2ncccn2)CC1 [FPWAY, 4-Fluoro-N-{2-[4-(2-methoxyphenyl)-1-piperazinyl]ethyl}-N-(2-pyrimidinyl)benzamide], the “DUR Hippocampus” value ([1]; 1 nmol, 5 min) was 4.28 %ID/g * body weight/100 and 4.28±0.35 %ID/g * body weight/100, the DUR brain stem ([1]; 1 nmol, 5 min) was 2.36±0.35 %ID/g * body weight/100 and the DUR caudate ([1]; 1 nmol, 5 min) was 1.70±0.30 %ID/g * body weight/100. The DUR cerebellum ([1]; 1 nmol, 5 min) was 1.31±0.21 %ID/g * body weight/100, the DUR cortex ([1]; 1 nmol, 5 min) was 3.10±0.78 %ID/g * body weight/100 and the DUR plasma ([1]; 1 nmol, 5 min) was 0.49±0.17 %ID/g * body weight/100. The DUR thalamus ([1]; 1 nmol, 5 min) was 2.39±0.45 %ID/g * body weight/100, the “DUR Hippocampus” value ([1]; 1 nmol, 30 min) was 2.20 %ID/g * body weight/100 and 2.20±0.38 %ID/g * body weight/100 and the DUR brain stem ([1]; 1 nmol, 30 min) was 0.98±0.05 %ID/g * body weight/100. It also gave a DUR caudate ([1]; 1 nmol, 30 min) of 0.60±0.04 %ID/g * body weight/100, a DUR cerebellum ([1]; 1 nmol, 30 min) of 0.32±0.08 %ID/g * body weight/100 and a DUR cortex ([1]; 1 nmol, 30 min) of 1.06±0.25 %ID/g * body weight/100. The DUR plasma ([1]; 1 nmol, 30 min) was 0.21±0.07 %ID/g * body weight/100, the DUR thalamus ([1]; 1 nmol, 30 min) was 0.81±0.02 %ID/g * body weight/100 and the “DUR Hippocampus” value ([1]; 11 nmol, 30 min) was 0.79 %ID/g * body weight/100 and 0.79±0.08 %ID/g * body weight/100. The DUR brain stem ([1]; 11 nmol, 30 min) was 0.32±0.05 %ID/g * body weight/100, the DUR caudate ([1]; 11 nmol, 30 min) was 0.38±0.06 %ID/g * body weight/100 and the DUR cerebellum ([1]; 11 nmol, 30 min) was 0.23±0.03 %ID/g * body weight/100. The DUR cortex ([1]; 11 nmol, 30 min) was 0.52±0.05 %ID/g * body weight/100, the DUR plasma ([1]; 11 nmol, 30 min) was 0.13±0.02 %ID/g * body weight/100 and the DUR thalamus ([1]; 11 nmol, 30 min) was 0.41±0.08 %ID/g * body weight/100. For the same compound, the “hippocampus uptake (DUR)” value ([1]; 17 nmol, 30 min, hippocampus) was 0.53, the “DUR Hippocampus” value ([1]; 18 nmol, 30 min) was 0.53±0.03 %ID/g * body weight/100 and the DUR brain stem ([1]; 18 nmol, 30 min) was 0.30±0.05 %ID/g * body weight/100. It also gave a DUR caudate ([1]; 18 nmol, 30 min) of 0.25±0.08 %ID/g * body weight/100, a DUR cerebellum ([1]; 18 nmol, 30 min) of 0.16±0.02 %ID/g * body weight/100 and a DUR cortex ([1]; 18 nmol, 30 min) of 0.41±0.18 %ID/g * body weight/100. The DUR plasma ([1]; 18 nmol, 30 min) was 0.33±0.11 %ID/g * body weight/100, the DUR thalamus ([1]; 18 nmol, 30 min) was 0.30±0.04 %ID/g * body weight/100 and the “Specific binding ratio [(DURtissue/DURCb)−1] Hippocampus” value ([2]; rat i.v., 1 nmol, 5 min, LC/MS) was 2.30 and 2.30±0.42. The “Specific binding ratio [(DURtissue/DURCb)−1] brain stem” value ([2]; rat i.v., 1 nmol, 5 min, LC/MS) was 0.75±0.35, the “Specific binding ratio [(DURtissue/DURCb)−1] caudate” value ([2]; rat i.v., 1 nmol, 5 min, LC/MS) was 0.30±0.13 and the “Specific binding ratio [(DURtissue/DURCb)−1] cortex” value ([2]; rat i.v., 1 nmol, 5 min, LC/MS) was 1.34±0.27. For the same compound, the “Specific binding ratio [(DURtissue/DURCb)−1] thalamus” value ([2]; rat i.v., 1 nmol, 5 min, LC/MS) was 0.84±0.30, the “Specific binding ratio [(DURtissue/DURCb)−1] Hippocampus” value [2, 3] was 5.87 and 5.87±0.56 and the “Specific binding ratio [(DURtissue/DURCb)−1] brain stem” value [2, 3] was 1.99±0.53. For the same compound, the “Specific binding ratio [(DURtissue/DURCb)−1] caudate” value [2, 3] was 0.95±0.06, the “Specific binding ratio [(DURtissue/DURCb)−1] cortex” value [2, 3] was 2.29±0.06 and the “Specific binding ratio [(DURtissue/DURCb)−1] thalamus” value [2, 3] was 1.58±0.58. For the same compound, the “Specific binding ratio [(DURtissue/DURCb)−1] Hippocampus” value [2, 4] was 2.43 and 2.43±0.35, the “Specific binding ratio [(DURtissue/DURCb)−1] brain stem” value [2, 4] was 0.42±0.33 and the “Specific binding ratio [(DURtissue/DURCb)−1] caudate” value [2, 4] was 0.65±0.31. The “Specific binding ratio [(DURtissue/DURCb)−1] cortex” value [2, 4] was 1.26±0.28, the “Specific binding ratio [(DURtissue/DURCb)−1] thalamus” value [2, 4] was 0.78±0.29 and the “specific binding ratio hippocampus” value ([2]; rat i.v., 17 nmol, 30 min, hippocampus, LC/MS) was 2.42. The “Specific binding ratio [(DURtissue/DURCb)−1] Hippocampus” value [2, 5] was 2.42±0.28, the “Specific binding ratio [(DURtissue/DURCb)−1] brain stem” value [2, 5] was 0.93±0.13 and the “Specific binding ratio [(DURtissue/DURCb)−1] caudate” value [2, 5] was 0.67±0.31. The “Specific binding ratio [(DURtissue/DURCb)−1] cortex” value [2, 5] was 1.61±0.39, the “Specific binding ratio [(DURtissue/DURCb)−1] thalamus” value [2, 5] was 0.91±0.14 and the “saturability of binding with increasing mass dose” value ([2]; rat, 1, 11 and 18 nmol mass doses, hippocampus) was “demonstrates saturability of binding”.
